In brackets after ≈: the same amount, converted by molar mass.
Tested on: Mycolicibacterium smegmatis
Experiment: Antimicrobial activity against wild-type Mycobacterium smegmatis SMR5 by microplate Alamar blue assay
Assay type: functional
Procedure, shortened: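 M. smegmatis SMR5 carried either control plasmid pMS2 or rv0194 expression vector pML655. Cells were grown at 37°C in Middlebrook 7H9 with 0.2% glycerol and 0.05% Tween 80, then tested by microplate Alamar blue assay. MIC was the lowest antibiotic concentration reducing culture viability by ≥90%, read by fluorescence (ex 530/em 590 nm, room temperature).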

Row | SMILES | MIC
1 | CO[C@@H]1[C@@H](OC(N)=O)[C@@H](O)[C@H](Oc2ccc3c(O)c(NC(=O)c4ccc(O)c(CC=C(C)C)c4)c(=O)oc3c2C)OC1(C)C [NOVOBIOCIN] | 4 µg/mL (≈ 6.53 µM)
2 | CC[C@H]1OC(=O)[C@H](C)[C@@H](O[C@H]2C[C@@](C)(OC)[C@@H](O)[C@H](C)O2)[C@H](C)[C@@H](O[C@@H]2O[C@H](C)C[C@H](N(C)C)[C@H]2O)[C@](C)(O)C[C@@H](C)C(=O)[C@H](C)[C@@H](O)[C@]1(C)O [ERYTHROMYCIN] | 2.5 µg/mL (≈ 3.41 µM)
3 | CN[C@H](CC(C)C)C(=O)N[C@H]1C(=O)N[C@@H](CC(N)=O)C(=O)N[C@H]2C(=O)N[C@H]3C(=O)N[C@H](C(=O)N[C@H](C(=O)O)c4cc(O)cc(O)c4-c4cc3ccc4O)[C@H](O)c3ccc(c(Cl)c3)Oc3cc2cc(c3O[C@@H]2O[C@H](CO)[C@@H](O)[C@H](O)[C@H]2O[C@H]2C[C@](C)(N)[C@H](O)[C@H](C)O2)Oc2ccc(cc2Cl)[C@H]1O [VANCOMYCIN] | 1.25 µg/mL (≈ 0.863 µM)
4 | CN(C)[C@@H]1C(O)=C(C(N)=O)C(=O)[C@@]2(O)C(O)=C3C(=O)c4c(O)cccc4[C@@](C)(O)[C@H]3C[C@@H]12 [TETRACYCLINE] | 0.3 µg/mL (≈ 0.675 µM)
5 | CC1(C)S[C@@H]2[C@H](NC(=O)[C@H](N)c3ccccc3)C(=O)N2[C@H]1C(=O)O [AMPICILLIN] | 125 µg/mL (≈ 358 µM)
6 | O=C(N[C@H](CO)[C@H](O)c1ccc([N+](=O)[O-])cc1)C(Cl)Cl [CHLORAMPHENICOL] | 32 µg/mL (≈ 99 µM)

Source: ChEMBL document CHEMBL1275448, “Identification of a novel multidrug efflux pump of Mycobacterium tuberculosis” (2008)
